Published values pooled from the literature.
Compare with care: the assays were run in different laboratories.
Target: Serine/threonine-protein kinase BRSK1 (BRSK1, Homo sapiens, UniProt Q8TDC3)
One construct used (Q8TDC3 1-778): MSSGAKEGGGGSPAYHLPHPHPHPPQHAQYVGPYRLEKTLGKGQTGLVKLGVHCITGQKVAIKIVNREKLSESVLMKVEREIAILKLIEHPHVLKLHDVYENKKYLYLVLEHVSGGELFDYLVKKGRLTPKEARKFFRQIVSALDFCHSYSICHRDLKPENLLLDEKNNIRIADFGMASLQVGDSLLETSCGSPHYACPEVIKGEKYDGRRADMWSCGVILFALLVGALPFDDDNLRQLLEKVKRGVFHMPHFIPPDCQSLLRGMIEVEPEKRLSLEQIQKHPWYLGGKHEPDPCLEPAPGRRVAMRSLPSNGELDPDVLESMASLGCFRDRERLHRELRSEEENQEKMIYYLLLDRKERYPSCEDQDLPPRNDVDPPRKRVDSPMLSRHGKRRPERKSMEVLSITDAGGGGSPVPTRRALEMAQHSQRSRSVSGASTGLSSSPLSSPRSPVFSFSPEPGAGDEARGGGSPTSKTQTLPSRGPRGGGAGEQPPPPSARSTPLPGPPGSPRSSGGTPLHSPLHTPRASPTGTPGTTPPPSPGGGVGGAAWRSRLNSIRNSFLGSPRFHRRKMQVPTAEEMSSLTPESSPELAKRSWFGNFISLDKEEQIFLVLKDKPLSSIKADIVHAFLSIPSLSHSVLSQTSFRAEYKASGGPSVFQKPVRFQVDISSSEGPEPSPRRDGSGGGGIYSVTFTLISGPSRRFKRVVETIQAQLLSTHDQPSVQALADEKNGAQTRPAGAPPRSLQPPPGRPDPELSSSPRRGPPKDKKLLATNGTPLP

With `COc1cnc(Nc2cccc(S(N)(=O)=O)c2)nc1N1CCN(c2ccccc2)CC1` the remaining binding was 96% (binding, competition with immobilised ligand; 1 µM).
With `N[C@H]1CCN(c2nccc(-c3cnn4ncccc34)n2)C1` the remaining binding was 81% (binding; 1 µM).
`COc1ccc2c(c1)O[C@H](c1ccc(OC)c(OC)c1)C[C@@H]2NC(=O)C1(c2ccc3c(c2)OC(F)(F)O3)CC1` has a remaining binding of 100% (cell-free assay, competition with immobilised ligand; 1 µM).
With `CN(c1nccc(-c2cnn3ncccc23)n1)C1CC1` the remaining binding was 100% (binding; 1 µM).
`O=C(c1ccc(Nc2ncc(Cl)c(-c3cc4ccccc4s3)n2)cc1)N1CCC(N2CCCC2)CC1` gave a remaining binding of 32% (binding, competition with immobilised ligand; 1 µM).
For `CN(C)c1ncc(F)c(-c2cnn3ncccc23)n1`, the remaining binding was 87% (binding; 1 µM).
`COc1ncc2cc3ccccc3nc2c1C#N` gave a remaining binding of 89% (cell-free assay, competition with immobilised ligand; 5 µM).
For `C=CC(=O)N1CCC(C(=O)NCC(=O)N2CCN(c3nc(-c4cnc(N)nc4C(F)F)nc(N4CCOCC4)n3)CC2)CC1`, the remaining binding was 100% (binding, competition with immobilised ligand; 1 µM).
With `COc1cnc(Nc2cccc(S(N)(=O)=O)c2)nc1N1CCN(c2ccccc2)C(=O)C1` the remaining binding was 100% (binding, competition with immobilised ligand; 1 µM).
With `O=C(NCCCN1CCOCC1)c1ccc(Nc2nccc(-c3cc4ccccc4s3)n2)cc1` the remaining binding was 70% (binding, competition with immobilised ligand; 1 µM).
For `C[C@@H](c1ccc(-n2cnc3c(N)ncnc32)cc1)N1CCc2nn(C)c(Cc3ccccc3)c2C1=O`, the remaining binding was 93% (binding, competition with immobilised ligand; 0.1 µM).
`CN(C)c1nccc(-c2cnn3ncccc23)n1` has a remaining binding of 100% (binding; 1 µM).
`C[C@H](c1cccc(C#N)c1)n1cc(Cl)cc(C(N)=O)c1=N` has a remaining binding of 68% (cell-free assay, competition with immobilised ligand; 1 µM).
`O=C(Nc1c[nH]nc1C(=O)NC1CCNCC1)c1cc(F)cc(F)c1` has a remaining binding of 89% (binding, competition with immobilised ligand; 1 µM).
`COc1cc(-c2cn(C3CCc4ccccc4N(CC(F)(F)F)C3=O)nn2)ccc1-n1ccc(C)n1` (stereo not shown) gave a remaining binding of 81% (cell-free assay, competition with immobilised ligand; 1 µM).
The remaining binding of `CN(CCCC(F)(F)F)c1nccc(-c2cnn3ncccc23)n1` is reported as 100% (binding; 1 µM).
With `N#CC1(c2ccccn2)CCN(Cc2cc(C(=O)N3CCCC3)c(=O)n3ccccc23)CC1` the remaining binding was 87% (cell-free assay, competition with immobilised ligand; 1 µM).
`CC1CCCN1c1nccc(-c2cnn3ncccc23)n1` (stereo not shown) has a remaining binding of 95% (binding; 1 µM).
`Cc1nccc(COC(=O)N2C[C@@H]3[C@@H](CNC(=O)c4ccc5[nH]nnc5c4)[C@@H]3C2)n1` has a remaining binding of 100% (cell-free assay, competition with immobilised ligand; 1 µM).
`C[C@H]1CCN(c2nccc(-c3cnn4ncccc34)n2)C1` has a remaining binding of 98% (binding; 1 µM).
`Cc1c[nH]c2nccc(Oc3c(F)cc(Nc4cc(Cl)nc(N)n4)cc3F)c12` has a remaining binding of 96% (cell-free assay, competition with immobilised ligand; 0.1 µM).
With `O=C(c1ccc(Nc2ncc(Cl)c(-c3ccc(Cl)s3)n2)cc1)N1CCC(N2CCCC2)CC1` the remaining binding was 57% (binding, competition with immobilised ligand; 1 µM).
